UBC13 inh: inhibitors of human UBC13 polyubiquitin chain formation; TR-FRET; inhibition, % at 20 µM; hit rate 0.47% among 330,000; AID 485273; in the data active = inhibition above about 45%, passing the limit was not always enough
SR-BI DiI inh: blocks mouse SR-BI lipid uptake from DiI-HDL; inhibition, % at 12.5 µM; Q61009; AID 488896; hit rate 0.96% among 320,000; ldlA[mSR-BI] CHO cells, DiI-HDL uptake fluorescence, 3 h;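 active = mean replicate inhibition of at least 70% and a set share of replicates each scoring 70 or more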;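 note: 0% = median of neutral control wells and 100% = median of positive control wells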
Target sequence (Q61009 whole entry, looked up): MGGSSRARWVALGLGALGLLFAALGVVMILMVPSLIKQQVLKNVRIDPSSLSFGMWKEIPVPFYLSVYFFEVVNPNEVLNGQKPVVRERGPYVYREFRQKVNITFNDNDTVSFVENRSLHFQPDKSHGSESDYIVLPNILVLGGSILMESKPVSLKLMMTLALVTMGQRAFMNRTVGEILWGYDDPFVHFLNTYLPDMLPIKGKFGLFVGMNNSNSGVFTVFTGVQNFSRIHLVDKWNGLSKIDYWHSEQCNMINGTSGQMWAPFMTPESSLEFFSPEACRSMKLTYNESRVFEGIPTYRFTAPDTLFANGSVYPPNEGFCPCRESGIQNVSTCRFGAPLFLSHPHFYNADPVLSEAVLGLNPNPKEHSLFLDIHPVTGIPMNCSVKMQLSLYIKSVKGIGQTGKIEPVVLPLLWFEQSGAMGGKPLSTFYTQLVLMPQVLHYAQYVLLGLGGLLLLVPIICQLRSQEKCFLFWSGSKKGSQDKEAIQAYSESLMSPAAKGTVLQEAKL
Neddyl block: cullin neddylation inhibition | hit rate 0.58% among 360,000 | AID 651699 | TR-FRET cullin neddylation, biochemical | inhibition, % at 25 µM | P61081+Q13564; in the data active = inhibition above about 36%
SR-BI uptake up: activators of SR-BI mediated HDL lipid uptake | CHO ldlA[mSR-BI] cells, DiI-HDL uptake fluorescence, 3 h; 100 = double the neutral-control signal | activation, % at 12.5 µM | hit rate 0.096% among 320,000;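 active = mean replicate activation of at least 60% and every replicate at or above 60%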;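 note: 0% = median plate neutral-control signal and 100% = twice that signal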
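Test system: SR-BI-overexpressing, LDLR-lacking CHO cells; Medium: Ham's F12 with 0.5% BSA, HEPES 25 mM, pH 7.4; Schedule: 3 h, 37 °C; Technique: bottom-read fluorescence, 550/595 nm.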
* hit, by the source's call. Shown are actives, neighbours in structure and some others; about 1.9% of the full set was active somewhere.

For O=C(N/N=C/c1cc([N+](=O)[O-])ccc1O)C1CCCCC1 the results were UBC13 inh -14, SR-BI DiI inh 87*, Neddyl block -31 and SR-BI uptake up -87.
For C[N+](C)(C)CCCC(=O)c1ccc2c(c1)OCO2 the results were UBC13 inh 3, SR-BI DiI inh 13, Neddyl block 7 and SR-BI uptake up 49.
For O=C1C(=O)C(Cl)=C(Cl)C(Cl)=C1Cl the results were Neddyl block 10.
For CN(C(=O)COC(=O)C1CCN(S(=O)(=O)c2c(Cl)cccc2Cl)CC1)C1CCS(=O)(=O)C1 (stereo not given) the results were UBC13 inh 4, SR-BI DiI inh -9, Neddyl block -6 and SR-BI uptake up 9.
Screening COc1cccc(/C=N/N2CCN(C3c4ccccc4-c4ccccc43)CC2)c1O returned UBC13 inh 2, SR-BI DiI inh 72*, Neddyl block 10 and SR-BI uptake up -72.
Screening Cc1nc(N2CCOCC2)nc(N2CCN(c3ccccc3)CC2)c1[N+](=O)[O-] returned UBC13 inh 3, SR-BI DiI inh 78*, Neddyl block -5 and SR-BI uptake up -78.
`NC(=O)NCC(c1ccccc1)C1CCCCC1` (stereo not given) gave UBC13 inh 4, SR-BI DiI inh 23, Neddyl block 3 and SR-BI uptake up -23.
For CN(C)CCCN(C(=O)c1cc2cc([N+](=O)[O-])ccc2s1)c1nc2cc3c(cc2s1)OCCO3 the results were UBC13 inh 73*, SR-BI DiI inh 36, Neddyl block -22 and SR-BI uptake up -36.
`Cc1cc(OC(=O)c2c(C)cc(OC(=O)c3c(C)cc(O)cc3O)cc2O)cc(O)c1C(=O)O` gave UBC13 inh -24, SR-BI DiI inh -2, Neddyl block 10 and SR-BI uptake up 2.
For Cc1nn(CC(=O)N2CCC(C(N)=O)CC2)c(=O)c2nn(-c3ccccc3)c(C)c12 the results were UBC13 inh 2, SR-BI DiI inh -40, Neddyl block 0 and SR-BI uptake up 40.
Cn1c(C(=O)NN)cc2cc(Oc3ccccc3)ccc21 was read as UBC13 inh 3, SR-BI DiI inh 79*, Neddyl block 29 and SR-BI uptake up -79.
Screening O=[N+]([O-])c1cccc(/C=N/Nc2cc(Cl)nc(-c3ccccc3)n2)c1 returned UBC13 inh -8, SR-BI DiI inh 74*, Neddyl block 2 and SR-BI uptake up -74.
`Cc1ccc(-c2[nH]nc(N)c2N=Nc2ccccc2C)cc1` gave UBC13 inh 13, SR-BI DiI inh 76*, Neddyl block -7 and SR-BI uptake up -76.
COc1ccc(-c2c(C)nn3c(N4CCN(Cc5ccccc5)CC4)cc(C)nc23)cc1OC was read as UBC13 inh 18, SR-BI DiI inh 77*, Neddyl block 30 and SR-BI uptake up -76.
COc1ccc(C2=NO[C@@](CC(=O)O)(C(=O)Nc3ccc4c(c3)OCCO4)C2)cc1 was read as UBC13 inh -4, SR-BI DiI inh -1, Neddyl block -11 and SR-BI uptake up 1.
`C#CCOCCOCCOCCNc1nc(N2CCN(C(=O)[C@H]([C@@H](C)CC)n3cc([C@@H](N)CO)nn3)CC2)nc(N2CCN(C(=O)[C@H](Cc3cc4ccccc4[nH]3)n3cc([C@@H](N)Cc4ccc(O)cc4)nn3)CC2)n1` gave UBC13 inh 98*.
Screening O=C(COc1ccc(/C=N/NS(=O)(=O)c2ccccc2)cc1)NCc1ccccc1 returned UBC13 inh -16, SR-BI DiI inh -4, Neddyl block -18 and SR-BI uptake up 4.
Screening CCN(CC)c1ncnc2c1ncn2[C@H]1CN(Cc2cccnc2)C[C@@H](CO)O1 returned Neddyl block 7.
`O=[N+]([O-])c1cccc(-c2csc(Nc3ccccc3)n2)c1` gave UBC13 inh 1, SR-BI DiI inh 87*, Neddyl block -19 and SR-BI uptake up -87.
`CCC1(c2ccc(OC)cc2)NC(=O)N(CC(=O)NC2CCCCC2C)C1=O` (stereo not given) gave UBC13 inh -1, SR-BI DiI inh -12, Neddyl block -35 and SR-BI uptake up 12.
Screening Fc1ccccc1-c1nc(NC2CCCC2)c2ccccc2n1 returned UBC13 inh 3, SR-BI DiI inh 34, Neddyl block -8 and SR-BI uptake up -34.
O=c1cc(CN2CCN(c3ccccc3F)CC2)c2ccccc2o1 was read as Neddyl block 4.
`COc1cc(OC)c2c(-c3ccccc3)cc(=O)oc2c1C(CCN1CCCC(C)C1)c1ccc(N(C)C)cc1` (stereo not given) gave UBC13 inh 19, SR-BI DiI inh 5, Neddyl block -25 and SR-BI uptake up -5.
`Cc1cc(F)ccc1S(=O)(=O)Nc1ccccc1C(=O)Nc1ncn[nH]1` gave UBC13 inh -2, SR-BI DiI inh 5 and SR-BI uptake up -5.
Screening C/C(=N\NC(N)=S)C1(C)CCCCC1 returned UBC13 inh -7, SR-BI DiI inh 78*, Neddyl block 6 and SR-BI uptake up -78.
For CCCCn1nnnc1C1(C)CCC(=O)N1CCOC (stereo not given) the results were Neddyl block -11.
Screening CC(C)(C)c1ccc(OCc2ccc(C(=O)N/N=C/c3ccc(O)c(O)c3)cc2)cc1 returned UBC13 inh -4, SR-BI DiI inh 107*, Neddyl block 15 and SR-BI uptake up -107.
CC(S(=O)(=O)c1ccccc1)S(=O)(=O)c1ccccc1 was read as Neddyl block -2.
`COc1cc(C(=O)N2Cc3cc4ccccc4nc3C2C)cc(OC)c1OC` (stereo not given) gave Neddyl block 0.
`COc1cc([N+](=O)[O-])ccc1NC(=O)NCc1ccco1` gave UBC13 inh 10, SR-BI DiI inh 72*, Neddyl block -32 and SR-BI uptake up -72.
Cc1ccc(NC(=O)CCC(=O)Nc2nnc(C3CCCCC3)s2)cc1 was read as UBC13 inh -6, SR-BI DiI inh -4, Neddyl block -3 and SR-BI uptake up 4.
For O=C(Nc1ccc2c(c1)nc1n2CCN(Cc2ccccc2)C1)c1cccs1 the results were UBC13 inh 0, SR-BI DiI inh 25, Neddyl block 26 and SR-BI uptake up -25.
O=C(O)c1ccc(NC2(C(=O)O)CCCC2)cc1 was read as SR-BI DiI inh 5, Neddyl block -1 and SR-BI uptake up -5.
Screening O=c1ccn([C@@H]2O[C@H](CNCc3c(OCc4ccccc4F)ccc4ccccc34)[C@@H](O)[C@H]2O)c(=O)[nH]1 returned Neddyl block -22.
`CN(CC(=O)Nc1ccccc1Sc1ccccc1)C1CCCCC1` gave UBC13 inh -2, SR-BI DiI inh -9, Neddyl block -4 and SR-BI uptake up 9.
`COc1ccc(Nc2nc(-c3cccc([N+](=O)[O-])c3)nc3ccccc23)cc1` gave UBC13 inh -4, SR-BI DiI inh 88*, Neddyl block -3 and SR-BI uptake up -88.
Screening CSc1cc(-c2ccccc2)[nH]c(=O)c1C#N returned UBC13 inh 14, SR-BI DiI inh -33, Neddyl block 19 and SR-BI uptake up 33.
